Data: ChEMBL document CHEMBL4513216, “Probing the Open Global Health Chemical Diversity Library for Multistage-Active Starting Points for Next-Generation Antimalarials” (ACS Infect Dis, 2020)

test: Toxicity liver stage against HepG2, at 10uM; format: cell-based; set-up: test concentration 10 uM, cell line HepG2-A16-CD81EGFP; details: human, HepG2-A16-CD81EGFP cells; read-out: INHIBITION
Method in brief: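 Uninfected HepG2-A16-CD81EGFP cells, 3 × 10^3 per well, 1536-well, plated on prespotted compound at 10 μM final, parasite-free screening media added to match infected plates; puromycin 10 μM positive, DMSO 0.5% negative; run in parallel with 48 h PbLuc assay at 37 °C, 5% CO2; viability by CellTiter-Glo luminescence, normalized to controls.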

**Q.** Which cytotoxicity at 10 µM does the source give for Cc1ccc(NC(=O)NC(C)(C)c2noc(C)n2)cc1 here?
**A.** 12.6%

**Q.** Which cytotoxicity at 10 µM does the source give for O=S1(=O)CCC(N(Cc2nc(-c3ccccn3)no2)Cc2cccs2)C1 (stereo unspecified) here?
**A.** -4.54%

**Q.** Which cytotoxicity at 10 µM does the source give for C[C@]1(O)CN(CC(=O)N2CCCC2)CC[C@@H]1Oc1cccc(F)c1 here?
**A.** -19.1%

**Q.** For Cc1noc(C)c1C(=O)NCc1ccc(N2CCOCC2)nc1, which cytotoxicity at 10 µM is on record?
**A.** -7.91%

**Q.** Which cytotoxicity at 10 µM does the source give for O=C(c1cn(-c2cc(N3CCSCC3)ncn2)cn1)N1CCSCC1 here?
**A.** -17.3%

**Q.** With CCC(CO)Nc1nc(C(F)F)nc2ccccc12 (stereo unspecified) as the compound, how does the cytotoxicity at 10 µM read?
**A.** 1.26%

**Q.** With CCS(=O)(=O)Nc1cnn(Cc2cccc(F)c2)c1 as the compound, how does the cytotoxicity at 10 µM read?
**A.** -1%

**Q.** For CCN(Cc1ccncc1)C1CCCN(Cc2ccc(F)cc2Cl)C1 (stereo unspecified), which cytotoxicity at 10 µM is on record?
**A.** 7.94%

**Q.** For Cc1c[nH]nc1C1CCN(C(=O)C2CCCC2)C1 (stereo unspecified), which cytotoxicity at 10 µM is on record?
**A.** 0.631%

**Q.** For O=S(=O)(CCN1CCOC(Cn2cccn2)C1)c1ccccc1 (stereo unspecified), which cytotoxicity at 10 µM is on record?
**A.** -0.165%

**Q.** With COc1ccc2c(c1)C(C(=O)N(C)CCc1scnc1C)CC(=O)N2 (stereo unspecified) as the compound, how does the cytotoxicity at 10 µM read?
**A.** -42.3%

**Q.** Which cytotoxicity at 10 µM does the source give for O=C(NCCN1CCOCC1)c1cc(-c2ccc(Cl)s2)[nH]n1 here?
**A.** -6.58%

**Q.** Which cytotoxicity at 10 µM does the source give for O=C(c1ccc2c(c1)COC2)N1CCC(Nc2cccnn2)CC1 here?
**A.** -13.1%

**Q.** Which cytotoxicity at 10 µM does the source give for O=C(Nc1cccnc1-n1cc(Cl)cn1)C1CCCCC1 here?
**A.** -39%

**Q.** For Cc1nocc1C(=O)N1CCCC2(CCN(c3cnn(C)c3)C2=O)C1 (stereo unspecified), which cytotoxicity at 10 µM is on record?
**A.** 2.43%

**Q.** With CN(CCOc1cccc(CNS(C)(=O)=O)c1)C1CCOCC1 as the compound, how does the cytotoxicity at 10 µM read?
**A.** 2.37%

**Q.** Which cytotoxicity at 10 µM does the source give for N#Cc1cccc(-c2ncnn2CC2(O)CCCCC2)c1 here?
**A.** 8.83%

**Q.** Which cytotoxicity at 10 µM does the source give for CN(C)C1CCCN(Cc2cccc(Cn3cccn3)c2)CC1 (stereo unspecified) here?
**A.** -12.6%

**Q.** For CC(=O)N1CCO[C@@H]2CN(S(=O)(=O)c3cccnc3)C[C@@H]2C1, which cytotoxicity at 10 µM is on record?
**A.** 3.02%

**Q.** With COCC(=O)N[C@H](C)c1onc(-c2ccccc2)c1C(=O)O as the compound, how does the cytotoxicity at 10 µM read?
**A.** 0.179%

**Q.** With N#Cc1c(Cl)nsc1NCc1ccc(N2CCSCC2)cc1 as the compound, how does the cytotoxicity at 10 µM read?
**A.** 1.24%

**Q.** Which cytotoxicity at 10 µM does the source give for Cc1nc(CN2CCC23CCN(C(=O)c2ccncc2)CC3)cs1 here?
**A.** 0.933%

**Q.** Which cytotoxicity at 10 µM does the source give for O=C(c1cnccn1)N1CCCC(Cc2cccc3ncccc23)C1 (stereo unspecified) here?
**A.** 12%

**Q.** Which cytotoxicity at 10 µM does the source give for Cc1nc(CN2CCCC(NCc3cnc(C(C)(C)C)s3)C2)no1 (stereo unspecified) here?
**A.** 0.38%

**Q.** Which cytotoxicity at 10 µM does the source give for Cc1cc(C(=O)N2CCC(CCn3cccn3)CC2)c(C)o1 here?
**A.** -5.27%

**Q.** Which cytotoxicity at 10 µM does the source give for Cc1nc(CNc2nc3c(s2)c(C)nn3C)cs1 here?
**A.** -109%

**Q.** Which cytotoxicity at 10 µM does the source give for Cn1c(=O)oc2ccc(NC(=O)N3CCOCC3)cc21 here?
**A.** -5.09%

**Q.** For O=C(c1ccc2[nH]ccc2c1)N1CCn2cc(CN3CCCC3)nc2C1, which cytotoxicity at 10 µM is on record?
**A.** -78.2%

**Q.** Which cytotoxicity at 10 µM does the source give for O=C(Nc1ccc(-n2cccn2)c(F)c1)C1CCN(C(=O)C2CC2)CC1 here?
**A.** 1.48%

**Q.** Which cytotoxicity at 10 µM does the source give for C1CCC(c2nc3c(c(N4CC(N5CCOCC5)C4)n2)CCNCC3)C1 here?
**A.** -10.2%

**Q.** With COCCN1CCC2(CCCN(Cc3ccoc3)C2)C1=O (stereo unspecified) as the compound, how does the cytotoxicity at 10 µM read?
**A.** 0.582%

**Q.** With Cc1cc(Br)cnc1NCCN1CCC(N(C)C)CC1 as the compound, how does the cytotoxicity at 10 µM read?
**A.** -10.6%

**Q.** With CC(=O)Nc1nc(C(=O)N2CCCC2Cn2cccn2)cs1 (stereo unspecified) as the compound, how does the cytotoxicity at 10 µM read?
**A.** -5.42%

**Q.** With CCC(Nc1cccc(OC)c1)C(=O)NCc1nc(C)cc(=O)[nH]1 (stereo unspecified) as the compound, how does the cytotoxicity at 10 µM read?
**A.** 4.91%

**Q.** With Cc1n[nH]c(C)c1CCNC(=O)C1CCCN(CC(N)=O)C1 (stereo unspecified) as the compound, how does the cytotoxicity at 10 µM read?
**A.** -0.653%

**Q.** With O=C(NCCNc1cnccn1)C1CCN(C(=O)N2CCCC2)CC1 as the compound, how does the cytotoxicity at 10 µM read?
**A.** -0.577%

**Q.** With O=C(NCc1cccs1)[C@H]1CO[C@H]2CCN(C3CCCC3)C[C@H]2C1 as the compound, how does the cytotoxicity at 10 µM read?
**A.** -110%

**Q.** With O=S(=O)(NC[C@H]1OC[C@@H](NCc2cccs2)[C@@H]1O)c1ccccc1 as the compound, how does the cytotoxicity at 10 µM read?
**A.** 3.98%

**Q.** Which cytotoxicity at 10 µM does the source give for CCn1[nH]c(C)c2c(C(F)(F)F)cc(=O)nc1-2 here?
**A.** -1.26%

**Q.** Which cytotoxicity at 10 µM does the source give for Cc1cnc(C(=O)N2C[C@@H]3CC[C@H]2CN(S(=O)(=O)N(C)C)C3)cn1 here?
**A.** -6.77%

**Q.** With CN(C(=O)CN(Cc1cccc(O)c1)C1CCC(O)CC1)C1CC1 (stereo unspecified) as the compound, how does the cytotoxicity at 10 µM read?
**A.** -0.586%

**Q.** Which cytotoxicity at 10 µM does the source give for O=c1[nH]c2c(c(=O)n1C1CCCCC1)CCC2Nc1ccccn1 (stereo unspecified) here?
**A.** -8.02%

**Q.** For O=C(NC[C@H]1OC[C@@H](NC2CCC(F)(F)CC2)[C@@H]1O)Nc1ccccc1, which cytotoxicity at 10 µM is on record?
**A.** 4.11%

**Q.** For CCO[C@H]1CN(C)C[C@@H]1NC(=O)c1cc(C)nc2c(C)cccc12, which cytotoxicity at 10 µM is on record?
**A.** 3.28%

**Q.** With CN(C)c1ccc(-c2cc(=O)n3c(n2)CCCCC3)cc1 as the compound, how does the cytotoxicity at 10 µM read?
**A.** -13.1%

**Q.** Which cytotoxicity at 10 µM does the source give for N#Cc1cccc(CN2CC[C@@H]3[C@@H]2CC(=O)N3CCN2CCCC2)c1 here?
**A.** -84.4%

**Q.** Which cytotoxicity at 10 µM does the source give for CCn1cc2c(n1)CN(Cc1ccncc1)CC2COCC1CC1 (stereo unspecified) here?
**A.** 6.59%

**Q.** With Cc1ccccc1N1CC2(CCN(c3nncs3)C2)CC1=O (stereo unspecified) as the compound, how does the cytotoxicity at 10 µM read?
**A.** -7.74%

**Q.** With Cc1cc(C)c(CNC(=O)N(C)Cc2ccoc2)c(=O)[nH]1 as the compound, how does the cytotoxicity at 10 µM read?
**A.** -6.02%

**Q.** With NC(=O)c1ccc(=O)n(Cc2cc(Br)ccc2Cl)n1 as the compound, how does the cytotoxicity at 10 µM read?
**A.** 4.71%

**Q.** For Cc1cccc(CN2CCC3(CCCN(C(=O)N4CCCC4)C3)C2=O)n1 (stereo unspecified), which cytotoxicity at 10 µM is on record?
**A.** 8.76%

**Q.** Which cytotoxicity at 10 µM does the source give for CCC(CC)c1cc(C(=O)N2CCN(CC(N)=O)CC2)on1 here?
**A.** -4.97%

**Q.** With O=C(c1cnc(O)c(Cl)c1)N1CCCC(c2nccs2)C1 (stereo unspecified) as the compound, how does the cytotoxicity at 10 µM read?
**A.** 3.63%

**Q.** Which cytotoxicity at 10 µM does the source give for Cc1ccc(CNCC2CCCn3ccnc32)s1 (stereo unspecified) here?
**A.** -15.1%

**Q.** With CC(C)c1nnc(CN2CCC3(CC2)Nc2ccccc2NC3=O)o1 as the compound, how does the cytotoxicity at 10 µM read?
**A.** -1.48%

**Q.** Which cytotoxicity at 10 µM does the source give for CN(CC(=O)N1CCC(Oc2ccccc2)CC1)c1cnccn1 here?
**A.** 2.12%

**Q.** With O=C1[C@@H]2CN(Cc3cc4ccccc4o3)C[C@]2(C(=O)O)CN1CC1CC1 as the compound, how does the cytotoxicity at 10 µM read?
**A.** -5.22%

**Q.** With CCCn1cc(Cl)c(C(=O)N2C[C@@H](O)[C@H](Oc3ccccc3)C2)n1 as the compound, how does the cytotoxicity at 10 µM read?
**A.** 5.31%

**Q.** With Cn1ncc2c(NCC3CCS(=O)(=O)C3)nc(C3CCCC3)nc21 (stereo unspecified) as the compound, how does the cytotoxicity at 10 µM read?
**A.** -5.1%

**Q.** For O=C(c1ccon1)N1CCCC(n2cncn2)C1 (stereo unspecified), which cytotoxicity at 10 µM is on record?
**A.** -8.51%

**Q.** For CN(C)Cc1nn(C)c2c1CN(C(=O)c1ccc[nH]1)C2, which cytotoxicity at 10 µM is on record?
**A.** 9.22%

**Q.** For c1nc(CN2CCC3(CC2)COCCN3CC2CC2)c[nH]1, which cytotoxicity at 10 µM is on record?
**A.** -1.26%

**Q.** With CCN1CCN(C(=O)C2CCCc3[nH]ncc32)CC1 (stereo unspecified) as the compound, how does the cytotoxicity at 10 µM read?
**A.** -1.21%

**Q.** For O=C(c1cnccn1)N1CCOCC2(CCN(C3CCOCC3)C2)C1 (stereo unspecified), which cytotoxicity at 10 µM is on record?
**A.** -7.94%

**Q.** Which cytotoxicity at 10 µM does the source give for CCCc1cc(N(CCOC)CC(F)F)n2ncnc2n1 here?
**A.** 4.81%

**Q.** Which cytotoxicity at 10 µM does the source give for COCC1COCCC12CCN(S(=O)(=O)c1ccc(C)cc1)CC2 (stereo unspecified) here?
**A.** 4.79%

**Q.** Which cytotoxicity at 10 µM does the source give for O=C(c1cccnc1N1CCCC1)N1CCOC(c2ccccc2)C1 (stereo unspecified) here?
**A.** 3.13%

**Q.** For CC1c2cccn2CCN1C(=O)CCCc1nc(-c2ccco2)no1 (stereo unspecified), which cytotoxicity at 10 µM is on record?
**A.** 7.16%

**Q.** For O=C(NCCNc1ncccn1)N1CCN(c2nccs2)CC1, which cytotoxicity at 10 µM is on record?
**A.** -13.8%

**Q.** With Cc1ccnc(C2CCCN2C(=O)c2cnccn2)n1 (stereo unspecified) as the compound, how does the cytotoxicity at 10 µM read?
**A.** -14.1%

**Q.** With Cc1cc(C)c2nc(CN3CCC(CN)C3)cc(O)c2c1 (stereo unspecified) as the compound, how does the cytotoxicity at 10 µM read?
**A.** -14.8%

**Q.** With CCc1nccn1CCC(=O)N1CCCC1c1cncc(NC)n1 (stereo unspecified) as the compound, how does the cytotoxicity at 10 µM read?
**A.** 3.53%

**Q.** For O=C(c1ccc(-c2nc[nH]n2)cc1)N1CCOC(C(F)(F)F)C1 (stereo unspecified), which cytotoxicity at 10 µM is on record?
**A.** -2.35%

**Q.** With CC(C)C(NC(=O)Cn1ccc(=O)n(C)c1=O)c1ccc(F)cc1 (stereo unspecified) as the compound, how does the cytotoxicity at 10 µM read?
**A.** -9.9%

**Q.** For O=C(CN1CC(c2nc(C3CC3)no2)C1)N1CCOCC1, which cytotoxicity at 10 µM is on record?
**A.** -9.76%

**Q.** With Cc1cc(C(=O)N2CCCC2)ccc1NCCOCC(F)(F)F as the compound, how does the cytotoxicity at 10 µM read?
**A.** 0.608%

**Q.** With CCNc1cc2c(nn1)CCN(C(=O)c1ccc(-n3cccn3)nc1)C2 as the compound, how does the cytotoxicity at 10 µM read?
**A.** 5.05%

**Q.** For CC(C)c1ncc(CN2C[C@@H](CN3CCC(CO)CC3)[C@@H](CO)C2)cn1, which cytotoxicity at 10 µM is on record?
**A.** 20%

**Q.** With O=C(NCC1COCc2c(-c3cccnc3)nnn2C1)c1cccs1 (stereo unspecified) as the compound, how does the cytotoxicity at 10 µM read?
**A.** 2.93%

**Q.** For CNC(=O)c1cccc(CN2CCN(c3ccncc3)CC2)c1, which cytotoxicity at 10 µM is on record?
**A.** -19.7%

**Q.** For COCCN1CCC2(CC1)CCN(Cc1ccccn1)CC2, which cytotoxicity at 10 µM is on record?
**A.** -3.54%
